Source: ChEMBL document CHEMBL5303300, “EUbOPEN Chemogenomics Library - Multiplex” (2023)
Where “and” joins values, the source holds several entries; their conditions need not be identical. Identical values can stand only once.

Columns and labels:
Format in all cases: toxicity, cell-based
[1] = system: Fibroblast; assay: Multiplex assay against human fibroblast; details: number of replicates 2
In short: (§1)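 Live cells were stained at seeding with Hoechst33342, BioTracker Green Microtubule Cytoskeleton Dye, MitoTracker Red and Annexin V Alexa Fluor 680, then imaged on a CQ1 microscope at 37°C and 5% CO2 after compound addition. CellPathfinder machine-learning gating split cells into Hoechst high-intensity objects or normal cells. Normal cells were split into healthy, pyknosed or fragmented nuclei, and pyknosed cells into mitotic or apoptotic. Tubulin, mitochondrial-mass and membrane-permeability phenotypes are per cents of healthy-nucleus cells.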

[2] = system: HEK-293T; assay: Multiplex assay against HEK293T; details: human, number of replicates 2; in short: as §1
[3] = system: U2OS; assay: Multiplex assay against U2OS; details: human, number of replicates 2; in short: as §1
[4] = 12 h, 1 µM, compound concentration 1 uM
[5] = 12 h, 10 µM, compound concentration 10 uM
[6] = 24 h, 1 µM, compound concentration 1 uM
[7] = 24 h, 10 µM, compound concentration 10 uM
[8] = 48 h, 1 µM, compound concentration 1 uM
[9] = 48 h, 10 µM, compound concentration 10 uM

Compound: CCC(=O)O[C@@H](OP(=O)(CCCCc1ccccc1)CC(=O)N1C[C@H](C2CCCCC2)C[C@H]1C(=O)[O-])C(C)C.[Na+] (stereo partly specified)
- Population Apoptotic (%) [1, 4]: 42% and 43%
- Population Fragmented Nuclei (%) [1, 4]: 7% and 8%
- Population Healthy Nuclei (%) [1, 4]: 69% and 71%
- Population Hoechst High Intensity Objects (%) [1, 4]: 0%
- Population Membrane Permeable-Phenotype (%) [1, 4]: 9% and 2%
- Population Mitochondria Different-Phenotype (%) [1, 4]: 0% and 2%
- Population Mitotic Cells (%) [1, 4]: 57% and 56%
- Population Normal (%) [1, 4]: 99%
- Population Pyknosed Nuclei (%) [1, 4]: 22% and 19%
- Population Tubulin-Different-Phenotype (%) [1, 4]: 11% and 9%
- Total Cell Count [1, 4]: 189 and 198
- Population Fragmented Nuclei (%) [1, 5]: 6% and 13%
- Population Healthy Nuclei (%) [1, 5]: 76% and 70%
- Population Hoechst High Intensity Objects (%) [1, 5]: 0%
- Population Membrane Permeable-Phenotype (%) [1, 5]: 5% and 2%
- Population Mitochondria Different-Phenotype (%) [1, 5]: 0%
- Population Mitotic Cells (%) [1, 5]: 45% and 82%
- Population Normal (%) [1, 5]: 100%
- Population Pyknosed Nuclei (%) [1, 5]: 16% and 15%
- Population Tubulin-Different-Phenotype (%) [1, 5]: 10% and 5%
- Total Cell Count [1, 5]: 207 and 226
- Population Apoptotic (%) [1, 6]: 50% and 45%
- Population Fragmented Nuclei (%) [1, 6]: 6% and 14%
- Population Healthy Nuclei (%) [1, 6]: 73% and 64%
- Population Hoechst High Intensity Objects (%) [1, 6]: 0%
- Population Membrane Permeable-Phenotype (%) [1, 6]: 3% and 6%
- Population Mitochondria Different-Phenotype (%) [1, 6]: 0% and 2%
- Population Mitotic Cells (%) [1, 6]: 50% and 54%
- Population Normal (%) [1, 6]: 100%
- Population Pyknosed Nuclei (%) [1, 6]: 20%
- Population Tubulin-Different-Phenotype (%) [1, 6]: 9% and 10%
- Total Cell Count [1, 6]: 178 and 215
- Population Apoptotic (%) [1, 7]: 41% and 50%
- Population Fragmented Nuclei (%) [1, 7]: 8% and 14%
- Population Healthy Nuclei (%) [1, 7]: 76% and 74%
- Population Hoechst High Intensity Objects (%) [1, 7]: 0%
- Population Membrane Permeable-Phenotype (%) [1, 7]: 5% and 1%
- Population Mitochondria Different-Phenotype (%) [1, 7]: 0%
- Population Mitotic Cells (%) [1, 7]: 58% and 50%
- Population Normal (%) [1, 7]: 99% and 100%
- Population Pyknosed Nuclei (%) [1, 7]: 15% and 11%
- Population Tubulin-Different-Phenotype (%) [1, 7]: 11% and 3%
- Total Cell Count [1, 7]: 223 and 221
- Population Apoptotic (%) [1, 8]: 68% and 61%
- Population Fragmented Nuclei (%) [1, 8]: 11% and 15%
- Population Healthy Nuclei (%) [1, 8]: 67% and 68%
- Population Hoechst High Intensity Objects (%) [1, 8]: 0%
- Population Membrane Permeable-Phenotype (%) [1, 8]: 5% and 11%
- Population Mitochondria Different-Phenotype (%) [1, 8]: 0% and 1%
- Population Mitotic Cells (%) [1, 8]: 31% and 38%
- Population Normal (%) [1, 8]: 100%
- Population Pyknosed Nuclei (%) [1, 8]: 20% and 16%
- Population Tubulin-Different-Phenotype (%) [1, 8]: 8%
- Total Cell Count [1, 8]: 183 and 213
- Population Apoptotic (%) [1, 9]: 45% and 48%
- Population Fragmented Nuclei (%) [1, 9]: 9% and 16%
- Population Healthy Nuclei (%) [1, 9]: 75% and 72%
- Population Hoechst High Intensity Objects (%) [1, 9]: 0%
- Population Membrane Permeable-Phenotype (%) [1, 9]: 4% and 1%
- Population Mitochondria Different-Phenotype (%) [1, 9]: 0%
- Population Mitotic Cells (%) [1, 9]: 54% and 52%
- Population Normal (%) [1, 9]: 99% and 100%
- Population Pyknosed Nuclei (%) [1, 9]: 14% and 10%
- Population Tubulin-Different-Phenotype (%) [1, 9]: 6% and 1%
- Total Cell Count [1, 9]: 222 and 228
- Population Apoptotic (%) [2, 4]: 44% and 35%
- Population Fragmented Nuclei (%) [2, 4]: 2% and 1%
- Population Healthy Nuclei (%) [2, 4]: 86% and 85%
- Population Hoechst High Intensity Objects (%) [2, 4]: 5% and 6%
- Population Membrane Permeable-Phenotype (%) [2, 4]: 3%
- Population Mitochondria Different-Phenotype (%) [2, 4]: 17% and 15%
- Population Mitotic Cells (%) [2, 4]: 55% and 64%
- Population Normal (%) [2, 4]: 94% and 93%
- Population Pyknosed Nuclei (%) [2, 4]: 11% and 12%
- Population Tubulin-Different-Phenotype (%) [2, 4]: 46% and 44%
- Total Cell Count [2, 4]: 721 and 624
- Population Apoptotic (%) [2, 5]: 28% and 35%
- Population Fragmented Nuclei (%) [2, 5]: 2% and 3%
- Population Healthy Nuclei (%) [2, 5]: 84% and 86%
- Population Hoechst High Intensity Objects (%) [2, 5]: 5% and 6%
- Population Membrane Permeable-Phenotype (%) [2, 5]: 1% and 3%
- Population Mitochondria Different-Phenotype (%) [2, 5]: 13%
- Population Mitotic Cells (%) [2, 5]: 71% and 64%
- Population Normal (%) [2, 5]: 94% and 93%
- Population Pyknosed Nuclei (%) [2, 5]: 12% and 10%
- Population Tubulin-Different-Phenotype (%) [2, 5]: 51% and 50%
- Total Cell Count [2, 5]: 743 and 727
- Population Apoptotic (%) [2, 6]: 40% and 41%
- Population Fragmented Nuclei (%) [2, 6]: 5% and 3%
- Population Healthy Nuclei (%) [2, 6]: 86% and 88%
- Population Hoechst High Intensity Objects (%) [2, 6]: 7% and 8%
- Population Membrane Permeable-Phenotype (%) [2, 6]: 3%
- Population Mitochondria Different-Phenotype (%) [2, 6]: 4% and 5%
- Population Mitotic Cells (%) [2, 6]: 59% and 58%
- Population Normal (%) [2, 6]: 92% and 91%
- Population Pyknosed Nuclei (%) [2, 6]: 7% and 8%
- Population Tubulin-Different-Phenotype (%) [2, 6]: 26% and 30%
- Total Cell Count [2, 6]: 1141 and 899
- Population Apoptotic (%) [2, 7]: 18% and 31%
- Population Fragmented Nuclei (%) [2, 7]: 3% and 4%
- Population Healthy Nuclei (%) [2, 7]: 89% and 88%
- Population Hoechst High Intensity Objects (%) [2, 7]: 6% and 9%
- Population Membrane Permeable-Phenotype (%) [2, 7]: 3% and 2%
- Population Mitochondria Different-Phenotype (%) [2, 7]: 2% and 3%
- Population Mitotic Cells (%) [2, 7]: 81% and 68%
- Population Normal (%) [2, 7]: 93% and 90%
- Population Pyknosed Nuclei (%) [2, 7]: 7% and 6%
- Population Tubulin-Different-Phenotype (%) [2, 7]: 28% and 31%
- Total Cell Count [2, 7]: 1219 and 1091
- Population Apoptotic (%) [2, 8]: 22% and 18%
- Population Fragmented Nuclei (%) [2, 8]: 12% and 7%
- Population Healthy Nuclei (%) [2, 8]: 84% and 88%
- Population Hoechst High Intensity Objects (%) [2, 8]: 9% and 11%
- Population Membrane Permeable-Phenotype (%) [2, 8]: 5% and 4%
- Population Mitochondria Different-Phenotype (%) [2, 8]: 0% and 1%
- Population Mitotic Cells (%) [2, 8]: 77% and 81%
- Population Normal (%) [2, 8]: 90% and 88%
- Population Pyknosed Nuclei (%) [2, 8]: 2% and 3%
- Population Tubulin-Different-Phenotype (%) [2, 8]: 10% and 14%
- Total Cell Count [2, 8]: 2926 and 1957
- Population Apoptotic (%) [2, 9]: 5% and 13%
- Population Fragmented Nuclei (%) [2, 9]: 14% and 8%
- Population Healthy Nuclei (%) [2, 9]: 82% and 87%
- Population Hoechst High Intensity Objects (%) [2, 9]: 10% and 11%
- Population Membrane Permeable-Phenotype (%) [2, 9]: 4% and 3%
- Population Mitochondria Different-Phenotype (%) [2, 9]: 0%
- Population Mitotic Cells (%) [2, 9]: 94% and 86%
- Population Normal (%) [2, 9]: 89% and 88%
- Population Pyknosed Nuclei (%) [2, 9]: 2% and 4%
- Population Tubulin-Different-Phenotype (%) [2, 9]: 12% and 17%
- Total Cell Count [2, 9]: 3198 and 2304
- Population Apoptotic (%) [3, 4]: 33% and 87%
- Population Healthy Nuclei (%) [3, 4]: 60% and 83%
- Population Hoechst High Intensity Objects (%) [3, 4]: 0%
- Population Membrane Permeable-Phenotype (%) [3, 4]: 0% and 1%
- Population Mitochondria Different-Phenotype (%) [3, 4]: 0%
- Population Normal (%) [3, 4]: 100%
- Population Pyknosed Nuclei (%) [3, 4]: 6% and 12%
- Population Tubulin-Different-Phenotype (%) [3, 4]: 80% and 82%
- Population Apoptotic (%) [3, 5]: 100% and 40%
- Population Healthy Nuclei (%) [3, 5]: 53% and 87%
- Population Hoechst High Intensity Objects (%) [3, 5]: 0%
- Population Membrane Permeable-Phenotype (%) [3, 5]: 7% and 0%
- Population Mitochondria Different-Phenotype (%) [3, 5]: 7% and 0%
- Population Normal (%) [3, 5]: 100%
- Population Pyknosed Nuclei (%) [3, 5]: 7%
- Population Tubulin-Different-Phenotype (%) [3, 5]: 78% and 80%
- Population Apoptotic (%) [3, 6]: 40% and 80%
- Population Healthy Nuclei (%) [3, 6]: 61% and 87%
- Population Hoechst High Intensity Objects (%) [3, 6]: 0%
- Population Membrane Permeable-Phenotype (%) [3, 6]: 0%
- Population Mitochondria Different-Phenotype (%) [3, 6]: 0%
- Population Normal (%) [3, 6]: 100% and 99%
- Population Pyknosed Nuclei (%) [3, 6]: 8%
- Population Tubulin-Different-Phenotype (%) [3, 6]: 80% and 86%
- Population Apoptotic (%) [3, 7]: 80% and 41%
- Population Fragmented Nuclei (%) [3, 7]: 4%
- Population Healthy Nuclei (%) [3, 7]: 71% and 87%
- Population Hoechst High Intensity Objects (%) [3, 7]: 0%
- Population Membrane Permeable-Phenotype (%) [3, 7]: 6% and 1%
- Population Mitochondria Different-Phenotype (%) [3, 7]: 0%
- Population Mitotic Cells (%) [3, 7]: 20% and 58%
- Population Normal (%) [3, 7]: 100% and 99%
- Population Pyknosed Nuclei (%) [3, 7]: 23% and 8%
- Population Tubulin-Different-Phenotype (%) [3, 7]: 80% and 83%
- Population Apoptotic (%) [3, 8]: 50% and 84%
- Population Healthy Nuclei (%) [3, 8]: 72% and 90%
- Population Hoechst High Intensity Objects (%) [3, 8]: 0%
- Population Membrane Permeable-Phenotype (%) [3, 8]: 0% and 1%
- Population Mitochondria Different-Phenotype (%) [3, 8]: 0%
- Population Normal (%) [3, 8]: 100% and 99%
- Population Pyknosed Nuclei (%) [3, 8]: 10% and 6%
- Population Tubulin-Different-Phenotype (%) [3, 8]: 87% and 85%
- Population Apoptotic (%) [3, 9]: 75% and 46%
- Population Healthy Nuclei (%) [3, 9]: 64% and 92%
- Population Hoechst High Intensity Objects (%) [3, 9]: 0%
- Population Membrane Permeable-Phenotype (%) [3, 9]: 4% and 0%
- Population Mitochondria Different-Phenotype (%) [3, 9]: 0%
- Population Mitotic Cells (%) [3, 9]: 25% and 53%
- Population Normal (%) [3, 9]: 100%
- Population Tubulin-Different-Phenotype (%) [3, 9]: 70% and 85%
